# Assay results taken from ChEMBL document CHEMBL2434944, “Novel acetamidothiazole derivatives: synthesis and in vitro anticancer evaluation” (Eur J Med Chem, 2013).
# Key:
# K562 = experiment: Growth inhibition of human K562 cells assessed as cell growth at 10^-5 M after 48 hrs by sulforhodamine B assay relative to control; type: functional; conditions: K562, 48 h, read-out: Activity
# Outline: (§1)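 NCI-60 single-dose screen at 10^-5 M. Cells grown in RPMI 1640 with 5% FBS and 2 mM L-glutamine, plated at 5,000–40,000 cells/well according to doubling time, and preincubated 24 h at 37°C, 5% CO2. Compound dissolved in DMSO and added. Exposure 48 h. Adherent cells fixed with cold TCA (10% final), suspension cells with 16% final TCA. Read-out is 0.4% SRB staining, dye solubilised in 10 mM Tris, absorbance at 515 nm. Percent growth is calculated against the time-zero plate and untreated control.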
# UACC-62 = experiment: Growth inhibition of human UACC62 cells assessed as cell growth at 10^-5 M after 48 hrs by sulforhodamine B assay relative to control; type: functional; conditions: UACC-62, 48 h, read-out: Activity
# Outline: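 NCI-60 single-dose screen, 10^-5 M final. Cells grown in RPMI 1640 with 5% FBS and 2 mM L-glutamine, seeded at 5,000–40,000 cells/well by doubling time. Preincubated 24 h at 37°C, 5% CO2. Compound in DMSO, diluted in medium with gentamicin, then 48 h exposure. Fixed with cold TCA, SRB stained, A515 read. Percent growth vs untreated control, time-zero plate corrected.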
# CCRF-CEM = experiment: Growth inhibition of human CCRF-CEM cells assessed as cell growth at 10^-5 M after 48 hrs by sulforhodamine B assay relative to control; type: functional; conditions: read-out: Activity; outline: as §1
# SF-268 = experiment: Growth inhibition of human SF268 cells assessed as cell growth at 10^-5 M after 48 hrs by sulforhodamine B assay relative to control; type: functional; conditions: SF-268, 48 h, read-out: Activity; outline: as §1
# RPMI-8226 = experiment: Growth inhibition of human RPMI8226 cells assessed as cell growth at 10^-5 M after 48 hrs by sulforhodamine B assay relative to control; type: functional; conditions: RPMI-8226, 48 h, read-out: Activity; outline: as §1
# DU-145 = experiment: Growth inhibition of human DU145 cells assessed as cell growth at 10^-5 M after 48 hrs by sulforhodamine B assay relative to control; type: functional; conditions: DU-145, 48 h, read-out: Activity; outline: as §1
# CAKI-1 = experiment: Growth inhibition of human CAKI-1 cells assessed as cell growth at 10^-5 M after 48 hrs by sulforhodamine B assay relative to control; type: functional; conditions: CAKI-1, 48 h, read-out: Activity; outline: as §1
# HL-60(TB) = experiment: Growth inhibition of human HL-60(TB) cells assessed as cell growth at 10^-5 M after 48 hrs by sulforhodamine B assay relative to control; type: functional; conditions: HL-60, 48 h, read-out: Activity
# Outline: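 NCI-60 one-dose screen at 10^-5 M. Cells were grown in RPMI 1640 with 5% FBS and 2 mM L-glutamine and plated at 5,000–40,000 cells/well. They were preincubated 24 h at 37°C under 5% CO2, then exposed for 48 h. Suspension cells were fixed with 80% TCA (16% final) and stained with 0.4% SRB, read at 515 nm. Percent growth is versus untreated control, corrected for time-zero.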
# OVCAR-3 = experiment: Growth inhibition of human OVCAR3 cells assessed as cell growth at 10^-5 M after 48 hrs by sulforhodamine B assay relative to control; type: functional; conditions: OVCAR-3, 48 h, read-out: Activity; outline: as §1
# NCI-H322M = experiment: Growth inhibition of human NCI-H322M cells assessed as cell growth at 10^-5 M after 48 hrs by sulforhodamine B assay relative to control; type: functional; conditions: read-out: Activity; outline: as §1
# Vitamin D3 receptor = target: T1, Vitamin D3 receptor (Homo sapiens, UniProt P11473); experiment: Inhibition of human vitamin D3 receptor
# T1 sequence (P11473 whole entry): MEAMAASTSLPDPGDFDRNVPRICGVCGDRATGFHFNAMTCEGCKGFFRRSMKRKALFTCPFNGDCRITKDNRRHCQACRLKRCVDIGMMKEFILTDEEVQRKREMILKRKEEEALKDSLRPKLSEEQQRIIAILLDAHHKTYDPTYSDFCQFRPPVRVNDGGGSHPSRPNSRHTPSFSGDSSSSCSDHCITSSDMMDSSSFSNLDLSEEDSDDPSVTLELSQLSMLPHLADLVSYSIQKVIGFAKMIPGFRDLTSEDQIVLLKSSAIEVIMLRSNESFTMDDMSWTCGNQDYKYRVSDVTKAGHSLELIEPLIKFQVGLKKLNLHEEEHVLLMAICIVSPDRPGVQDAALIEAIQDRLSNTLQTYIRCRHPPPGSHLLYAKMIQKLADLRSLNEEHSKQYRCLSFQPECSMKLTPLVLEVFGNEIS
# [1] = Growth inhibition of human NCI-ADR-RES cells assessed as cell growth at 10^-5 M after 48 hrs by sulforhodamine B assay relative to control; type: functional; conditions: read-out: Activity; outline: as §1
# NCI-H226 = experiment: Growth inhibition of human NCI-H226 cells assessed as cell growth at 10^-5 M after 48 hrs by sulforhodamine B assay relative to control; type: functional; conditions: NCI-H226, 48 h, read-out: Activity; outline: as §1
# [2] = Growth inhibition of human Hs 578T cells assessed as cell growth at 10^-5 M after 48 hrs by sulforhodamine B assay relative to control; type: functional; conditions: read-out: Activity; outline: as §1
# COLO 205 = experiment: Growth inhibition of human COLO205 cells assessed as cell growth at 10^-5 M after 48 hrs by sulforhodamine B assay relative to control; type: functional; conditions: COLO 205, 48 h, read-out: Activity; outline: as §1
# SF-539 = experiment: Growth inhibition of human SF539 cells assessed as cell growth at 10^-5 M after 48 hrs by sulforhodamine B assay relative to control; type: functional; conditions: SF-539, 48 h, read-out: Activity; outline: as §1
# ACHN = experiment: Growth inhibition of human ACHN cells assessed as cell growth at 10^-5 M after 48 hrs by sulforhodamine B assay relative to control; type: functional; conditions: read-out: Activity; outline: as §1
# [3] = target: Proto-oncogene tyrosine-protein kinase Src (Homo sapiens, UniProt P12931); experiment: Inhibition of human SRC
# Sequence of Proto-oncogene tyrosine-protein kinase Src (P12931 2-536 limits assumed): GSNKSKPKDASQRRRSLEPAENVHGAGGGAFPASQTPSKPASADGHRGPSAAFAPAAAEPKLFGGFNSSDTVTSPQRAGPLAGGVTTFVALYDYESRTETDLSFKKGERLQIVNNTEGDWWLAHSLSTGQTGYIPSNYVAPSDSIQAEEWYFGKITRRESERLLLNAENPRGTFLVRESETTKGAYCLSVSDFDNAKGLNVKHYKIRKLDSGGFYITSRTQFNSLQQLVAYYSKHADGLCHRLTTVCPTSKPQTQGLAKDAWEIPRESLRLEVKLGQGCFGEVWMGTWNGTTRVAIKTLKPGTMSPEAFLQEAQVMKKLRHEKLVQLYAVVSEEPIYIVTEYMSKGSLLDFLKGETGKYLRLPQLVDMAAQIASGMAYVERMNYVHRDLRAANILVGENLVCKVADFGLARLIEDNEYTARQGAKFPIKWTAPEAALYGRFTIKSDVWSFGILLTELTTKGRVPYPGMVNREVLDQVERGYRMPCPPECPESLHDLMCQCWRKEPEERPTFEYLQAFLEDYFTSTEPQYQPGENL
Compound,growth at 10 µM (K562) [%],growth at 10 µM (UACC-62) [%],growth at 10 µM (CCRF-CEM) [%],growth at 10 µM (SF-268) [%],growth at 10 µM (RPMI-8226) [%],growth at 10 µM (DU-145) [%],growth at 10 µM (CAKI-1) [%],growth at 10 µM (HL-60(TB)) [%],growth at 10 µM (OVCAR-3) [%],growth at 10 µM (NCI-H322M) [%],Ki (Vitamin D3 receptor) [µM],growth at 10 µM [1] [%],growth at 10 µM (NCI-H226) [%],growth at 10 µM [2] [%],growth at 10 µM (COLO 205) [%],growth at 10 µM (SF-539) [%],growth at 10 µM (ACHN) [%],Ki [3] [µM]
Cc1ccc(-c2csc(=N)n2CC(=O)N2CCN(c3ccccc3)CC2)cc1,100,85.9,103,105,92.4,104,70.4,127,95.4,99.7,1.03,92.6,97.2,88.2,109,100,81.2,13.5
CC(=O)N1CCN(C(=O)Cn2c(-c3ccc(C)cc3)csc2=N)CC1,84.3,74.2,88.2,101,82.3,110,81.5,108,108,108,2.84,93,96,105,106,99.9,92.8,15.3
CC(=O)N1CCN(C(=O)Cn2c(-c3ccc(Cl)cc3)csc2=N)CC1,72,81.9,92.3,95.1,73.3,99,82.8,98,97.7,90.4,2.28,95.5,96.3,104,97,90.2,90.7,14.8
CC(=O)N1CCN(C(=O)Cn2c(-c3ccccc3)csc2=N)CC1,86.8,89.6,103,100,97.3,112,76.8,111,102,94.4,4.66,105,88.8,110,99.8,91.6,89.5,34.3
CN1CCN(C(=O)Cn2c(-c3ccc(Cl)cc3)csc2=N)CC1,73.1,90.2,89.1,98.4,79.1,99,85.9,102,101,95.9,3.66,98,95.9,106,101,100,98.6,3.23
N=c1scc(-c2ccccc2)n1CC(=O)N1CCOCC1,89.2,92.5,98.6,104,95.4,107,76.2,118,97,97.9,24.4,105,86.7,101,107,98.8,88,20.2
N=c1scc(-c2ccc(Cl)cc2)n1CC(=O)N1CCOCC1,70.9,83.2,91.3,102,78.7,104,84.4,96.6,108,104,4.13,98.3,94.4,105,101,95.8,99.4,16.7
